Test results as given in ChEMBL document CHEMBL1155456, “Thiadiazole carbamates: potent inhibitors of lysosomal acid lipase and potential Niemann-Pick type C disease therapeutics” (J Med Chem, 2010).
The source made the active and inactive calls.

Assays:
[1] = target: T1, Lysosomal acid lipase/cholesteryl ester hydrolase (Homo sapiens, UniProt P38571); experiment: Inhibition of human LAL after 30 mins by fluorescence assay
T1 sequence (P38571 whole entry): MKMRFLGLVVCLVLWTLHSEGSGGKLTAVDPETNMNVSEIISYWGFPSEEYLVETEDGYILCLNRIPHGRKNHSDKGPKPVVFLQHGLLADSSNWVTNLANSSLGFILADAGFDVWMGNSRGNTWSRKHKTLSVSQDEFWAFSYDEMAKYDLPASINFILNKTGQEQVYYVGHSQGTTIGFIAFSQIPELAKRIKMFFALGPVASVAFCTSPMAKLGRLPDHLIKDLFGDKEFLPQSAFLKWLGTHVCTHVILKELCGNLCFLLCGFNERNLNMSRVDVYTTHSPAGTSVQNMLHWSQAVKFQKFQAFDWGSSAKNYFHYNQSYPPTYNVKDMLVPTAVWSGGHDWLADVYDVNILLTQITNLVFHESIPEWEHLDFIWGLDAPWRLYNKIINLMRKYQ
Method in brief: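 Purified recombinant human LAL (1 mU/ml final) with threefold serial compound dilutions in 200 mM sodium acetate pH 5.5, 0.02% Tween-20, 30 min at 37 °C. 125 μM (final) 4-methylumbelliferyl oleate in Triton X-100 added; fluorescence (ex 355/em 450) read after 1 h at 37 °C. IC50 from rectangular-hyperbola fit of normalized activity; mean ± SEM of 3 independent experiments.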

[2] = Cytotoxicity against human GM05659 cells at 10 uM; format: cell-based
[3] = target: T2, Lysosomal acid lipase/cholesteryl ester hydrolase (Homo sapiens) (UniProt P38571); experiment: Inhibition of human LAL assessed as enzyme decarbamoylation rate constant at 10 uM after 30 mins by fluorescence assay
T2 sequence (whole entry): T1 sequence (P38571 whole entry)
Method in brief: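 Purified human LAL carbamoylated with 10 μM compound for 30 min, then diluted 250× to 40 nM with 125 μM 4-methylumbelliferyl oleate. Run at 37 °C, pH 5.5 acetate buffer with Tween and Triton X-100; fluorescence read every 10 min for 2 h. k3 from linear regression of ln(fraction inhibited) vs time; mean ± SEM of 4 experiments.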

[4] = Cytotoxicity against human GM03123 cells at 10 uM; format: cell-based
[5] = target: T2, Lysosomal acid lipase/cholesteryl ester hydrolase (Homo sapiens); experiment: Inhibition of LAL in human GM05659 cell lysate assessed as reduction in lysosomal storage organelle cholesterol level at 0.1 to 10 uM after 4 days by bicinchoninic acid assay
Method in brief: (§1)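 Human fibroblasts in MEM with 10% FBS, exposed to compound 3–4 days (withdrawal variant: 3 days treatment, then 1 day compound-free). Cells PBS-washed, rinsed in 150 mM sodium acetate pH 5.5, lysed in 1% Triton X-100 for 30 min at 37 °C. 1 mM (final) 4-methylumbelliferyl oleate added; fluorescence activity normalized to protein by bicinchoninic acid assay.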

[6] = target: T2, Lysosomal acid lipase/cholesteryl ester hydrolase (Homo sapiens); experiment: Inhibition of human LAL at 833 nM by fluorescence assay; conditions: TDE = time-dependent effect
Method in brief: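 Purified human LAL pre-incubated with compound at 833 nM for varying times at 37 °C (500 nM final in assay). Reaction started with 125 μM (final) 4-methylumbelliferyl oleate, followed 30 min at 37 °C. Normalized to DMSO control; mean ± SEM of 2 experiments, 12 wells per condition.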

[7] = target: T2, Lysosomal acid lipase/cholesteryl ester hydrolase (Homo sapiens); experiment: Inhibition of human LAL at 10 uM after 30 mins by fluorescence assay
[8] = target: T2, Lysosomal acid lipase/cholesteryl ester hydrolase (Homo sapiens); experiment: Inhibition of LAL in human GM05659 cell lysate assessed as reduction in lysosomal storage organelle cholesterol level at 0.1 to 10 uM treated for 3 days measured after 1 day of compound withdrawal by bicinchoninic acid assay; method in brief: as §1
[9] = target: T2, Lysosomal acid lipase/cholesteryl ester hydrolase (Homo sapiens); experiment: Inhibition of LAL in intact human GM03123 cells assessed as reduction in lysosomal storage organelle cholesterol level at 10 uM after 3 days by filipin LSO assay; format: cell-based
Method in brief: (§2)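 Fibroblasts in MEM with 10% FBS treated 3 days, stained with filipin or LipidTOX green, imaged by automated fluorescence microscopy. After background correction, integrated thresholded fluorescence within lysosomal storage organelles was normalized to total cell area defined by low-threshold filipin signal.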

[10] = target: T2, Lysosomal acid lipase/cholesteryl ester hydrolase (Homo sapiens); experiment: Inhibition of LAL in intact human GM05659 cells assessed as increase in neutral lipid accumulation in lysosomal storage organelle at 10 uM after 3 days by lipidTox green staining-based fluorescence microscopy; format: cell-based; method in brief: as §2
[11] = target: T2, Lysosomal acid lipase/cholesteryl ester hydrolase (Homo sapiens); experiment: Competitive inhibition of human LAL preincubated for 30 mins by Lineweaver-Burke plot analysis
Method in brief: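 Purified recombinant human LAL pre-incubated with inhibitor 30 min at 37 °C; reaction started with 4-methylumbelliferyl oleate at various concentrations, monitored 45 min. Concentrations are final. Lineweaver-Burk plots fitted by linear regression; two independent experiments, 6–8 wells per treated condition.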

Row | SMILES | Activity [2] | Activity [4] | inhibition [7] | other results
1 | O=C(Oc1nsnc1N1CCCC1)N1CCOCC1 | Non-toxic | Non-toxic | – | IC50 [1]: 473 nM; Activity [3]: 0.0037 min⁻¹; inhibition [5]: Active; inhibition [6]: tde
2 | O=C(Cc1nsnc1N1CCOCC1)N1CCOCC1 | Non-toxic | Non-toxic | inactive | –
3 | O=C(Cc1nsnc1N1CCOCC1)c1ccccc1 | Non-toxic | Non-toxic | inactive | –
4 | CC(C)(C)OC(=O)Cc1nsnc1N1CCOCC1 | Non-toxic | Non-toxic | inactive | –
5 | CC(C)(C)C(=O)Cc1nsnc1N1CCOCC1 | Non-toxic | Non-toxic | inactive | –
6 | CCOC(=O)Cc1nsnc1N1CCOCC1 | Non-toxic | Non-toxic | inactive | –
7 | CN1CCC(OC(=O)Nc2ccc(F)cc2)CC1 | – | – | inactive | –
8 | O=C(Cc1nsnc1N1CCCCC1)N1CCOCC1 | Non-toxic | Non-toxic | inactive | –
9 | CC(C(=O)c1ccccc1)c1nsnc1N1CCOCC1 (racemic) | Non-toxic | Non-toxic | inactive | –
10 | O=C(Oc1nsnc1N1CCCC1)N1CCCCC1 | Non-toxic | Non-toxic | – | IC50 [1]: 496 nM; Activity [3]: 0.0007 min⁻¹; inhibition [5]: Active; inhibition [8]: Active
11 | O=C(Oc1nsnc1N1CCCCC1)N1CCCCC1 | Non-toxic | Non-toxic | – | IC50 [1]: 152 nM; inhibition [9]: Active; inhibition [10]: Active; Activity [3]: 0.001 min⁻¹; inhibition [5]: Active; inhibition [8]: Active; inhibition [6]: tde
12 | O=C(Oc1nsnc1N1CCCCCC1)N1CCCCC1 | Non-toxic | Non-toxic | – | IC50 [1]: 300 nM; Activity [3]: 0.0013 min⁻¹; inhibition [5]: Active; inhibition [8]: Active; inhibition [6]: tde
13 | COC(=O)C(CCc1ccccc1)c1nsnc1N1CCOCC1 (racemic) | Non-toxic | Non-toxic | inactive | –
14 | O=C(Oc1nsnc1N1CCCCC1)N1CCOCC1 | Non-toxic | Non-toxic | – | IC50 [1]: 68 nM; Activity [3]: 0.003 min⁻¹; inhibition [11]: Active; inhibition [5]: Active; inhibition [6]: tde
15 | CC(C)(C)OC(=O)Cc1nsnc1N1CCCCC1 | Non-toxic | Non-toxic | – | –
16 | CN(C)C(=O)Oc1cccc([N+](C)(C)C)c1 | – | – | inactive | –
17 | Oc1nsnc1N1CCCC1 | Non-toxic | Non-toxic | inactive | –
18 | O=C(Oc1nsnc1N1CCOCC1)N1CCCCC1 | Non-toxic | Non-toxic | – | IC50 [1]: 424 nM; Activity [3]: 0.0016 min⁻¹; inhibition [5]: Active; inhibition [6]: tde
19 | Oc1nsnc1N1CCCCCC1 | Non-toxic | Non-toxic | inactive | –
20 | COC(=O)C(C)(C)c1nsnc1N1CCOCC1 | Non-toxic | Non-toxic | inactive | –
21 | COC(=O)C(C)c1nsnc1N1CCOCC1 (racemic) | Non-toxic | Non-toxic | Active | –
22 | Oc1nsnc1N1CCCCC1 | Non-toxic | Non-toxic | inactive | –
23 | CNC(=O)Oc1ccc2c(c1)[C@]1(C)CCN(C)[C@@H]1N2C | – | – | inactive | –
24 | Oc1nsnc1N1CCOCC1 | Non-toxic | Non-toxic | inactive | –
25 | O=C(Oc1nsnc1N1CCCCCC1)N1CCOCC1 | Non-toxic | Non-toxic | – | IC50 [1]: 189 nM; Activity [3]: 0.0042 min⁻¹; inhibition [5]: Active; inhibition [6]: tde
26 | COc1ccccc1OCC(CO)OC(N)=O (stereo not given) | – | – | inactive | –
27 | COC(N)=O | – | – | inactive | –
28 | NCCCCCCNC(=O)OCc1ccccc1 | – | – | inactive | –
29 | O=C(Oc1nsnc1N1CCOCC1)N1CCOCC1 | Non-toxic | Non-toxic | – | IC50 [1]: 492 nM; inhibition [9]: inactive; inhibition [10]: inactive; Activity [3]: 0.0043 min⁻¹; inhibition [5]: Active; inhibition [6]: tde
